Published values pooled from the literature.
Protocols differ between the studies behind these lines. pIC50: −log10 of the molar value.
Read-out: cell growth or viability

COc1cc2nccc(Oc3ccc(NC(=O)C4(C(=O)Nc5ccc(F)cc5)CC4)cc3)c2cc1OC
pIC50 (BJ; 72 h): 5.34

COc1cccc2c1C(=O)c1c(O)c3c(c(O)c1C2=O)C[C@@](O)(C(=O)CO)C[C@@H]3O[C@H]1C[C@H](N)[C@H](O)[C@H](C)O1
IC50 (4T1.2; MTT; 48 h): 0.272 µg/mL

CN(C)C/C=C/C(=O)Nc1cc2c(Nc3ccc(F)c(Cl)c3)ncnc2cc1O[C@H]1CCOC1
pIC50 (KB-C2; MTT; 72 h): 5.31

CC(=O)O[C@H]1C(=O)[C@@]2(C)[C@H]([C@H](OC(=O)c3ccccc3)[C@]3(O)C[C@H](OC(=O)[C@H](O)[C@@H](NC(=O)c4ccccc4)c4ccccc4)C(C)=C1C3(C)C)[C@]1(OC(C)=O)CO[C@@H]1C[C@@H]2O
IC50 (LN-18): 1 µg/mL

COc1cc(N2CCC(N3CCN(C)CC3)CC2)ccc1Nc1ncc(Cl)c(Nc2ccccc2S(=O)(=O)C(C)C)n1
pIC50 (BJ; 72 h): 6.05

CC(C)C(=O)Nc1ccc([N+](=O)[O-])c(C(F)(F)F)c1
pIC50 (IOSE-144; CCK-8; 48 h): < 4.30

O=C(N/N=C/c1c(O)ccc2ccccc12)c1cc(-c2ccc3ccccc3c2)n[nH]1
pIC50 (1205Lu; MTS; 24 h): 4.69

Oc1ccc(-c2ccc3cc(O)ccc3c2)c(O)c1
IC50 (CHL; MTT; 24 h): 119 µg/mL

O=C1NC(=O)[C@@H](c2cn3c4c(cccc24)CCC3)[C@@H]1c1c[nH]c2ccccc12
pIC50 (SW-1736; MTT; 72 h): 6.96

Cc1[nH]c(/C=C2\C(=O)Nc3ccc(S(=O)(=O)N(C)c4cccc(Cl)c4)cc32)c(C)c1C(=O)N1CCN(C)CC1
pIC50 (BJ; 72 h): 5.28

Oc1ccc(Nc2nc(-c3ccc(Cl)cc3)cs2)cc1
pIC50 (1205Lu; MTS; 24 h): < 4.00

CC(C)C[C@H](NC(=O)[C@H](Cc1ccccc1)NC(=O)c1cnccn1)B(O)O
pIC50 (HuTu80; ATP luminescence): 7.85
